# Source: ChEMBL document CHEMBL1125320, “Imidazole-5-acrylic acids: potent nonpeptide angiotensin II receptor antagonists designed using a novel peptide pharmacophore model” (J Med Chem, 1992)
# pIC50: −log10 of the molar value.
# How the values were obtained:
# Angiotensin II receptor = target: T1, Angiotensin II receptor (Rattus norvegicus, UniProt P29089+P25095+P35351); test: Inhibition of [125I]angiotensin II specific binding to rat mesenteric arteries; assay type: protein assay
# T1 sequence (P29089 whole entry): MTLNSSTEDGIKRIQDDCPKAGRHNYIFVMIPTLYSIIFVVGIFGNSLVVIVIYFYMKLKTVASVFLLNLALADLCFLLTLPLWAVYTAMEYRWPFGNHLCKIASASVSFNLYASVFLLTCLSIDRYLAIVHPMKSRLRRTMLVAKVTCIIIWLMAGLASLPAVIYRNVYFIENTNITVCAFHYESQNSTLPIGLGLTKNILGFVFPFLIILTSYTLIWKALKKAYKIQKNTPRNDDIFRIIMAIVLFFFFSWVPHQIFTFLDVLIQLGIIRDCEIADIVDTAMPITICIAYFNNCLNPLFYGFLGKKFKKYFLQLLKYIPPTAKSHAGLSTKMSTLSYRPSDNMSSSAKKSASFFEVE
# T1 sequence (P25095 whole entry): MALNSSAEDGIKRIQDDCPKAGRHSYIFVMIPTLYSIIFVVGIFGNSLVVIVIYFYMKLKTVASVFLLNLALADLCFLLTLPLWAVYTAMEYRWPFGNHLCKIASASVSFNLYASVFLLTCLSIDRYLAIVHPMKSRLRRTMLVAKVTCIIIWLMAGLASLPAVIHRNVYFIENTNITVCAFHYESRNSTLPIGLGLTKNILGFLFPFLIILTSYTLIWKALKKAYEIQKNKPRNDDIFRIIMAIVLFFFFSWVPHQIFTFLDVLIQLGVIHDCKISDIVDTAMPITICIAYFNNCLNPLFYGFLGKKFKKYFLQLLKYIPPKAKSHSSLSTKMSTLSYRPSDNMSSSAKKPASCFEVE
# T1 sequence (P35351 whole entry): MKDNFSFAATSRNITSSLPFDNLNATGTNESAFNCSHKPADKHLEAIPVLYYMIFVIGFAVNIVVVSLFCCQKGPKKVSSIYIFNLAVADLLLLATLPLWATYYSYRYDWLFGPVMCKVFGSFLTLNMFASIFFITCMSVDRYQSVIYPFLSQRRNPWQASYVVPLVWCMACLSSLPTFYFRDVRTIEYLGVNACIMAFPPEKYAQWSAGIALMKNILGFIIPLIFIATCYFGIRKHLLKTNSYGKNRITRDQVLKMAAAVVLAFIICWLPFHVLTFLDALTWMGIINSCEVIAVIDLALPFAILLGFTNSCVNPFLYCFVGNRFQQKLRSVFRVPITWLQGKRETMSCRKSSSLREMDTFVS
# [1] = target: Angiotensin II receptor (Oryctolagus cuniculus); test: Inhibition of angiotensin II induced vasoconstriction of rabbit aorta
# Rattus norvegicus [2] = test: Compound was evaluated in vivo, for the dose that produced 50% inhibition of the pressor response to AII in conscious normotensive rats after iv administration; assay type: functional; conditions: read-out: ID50 (the source's name)
# Method in brief: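 Conscious normotensive rats with indwelling femoral arterial and venous catheters were tested 2-3 days after surgery while in a restrainer, with continuous arterial pressure recording. The MAP rise to iv angiotensin II 250 ng/kg was measured at time points before and after iv compound at 0.3-300 mg/kg.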
# [3] = target: T2, Type-1 angiotensin II receptor B (Rattus norvegicus, UniProt P29089); test: Inhibition of [125I]angiotensin II receptor specific binding to rat mesenteric arteries
# T2 sequence (P29089 whole entry): T1 sequence (P29089 whole entry)
# [4] = target: T3, Type-1 angiotensin II receptor (Oryctolagus cuniculus) (UniProt P34976); test: (§1) Compound was evaluated for the inhibition of AII-induced vasoconstriction of the rabbit aorta; assay type: functional, tissue-based
# T3 sequence (whole entry): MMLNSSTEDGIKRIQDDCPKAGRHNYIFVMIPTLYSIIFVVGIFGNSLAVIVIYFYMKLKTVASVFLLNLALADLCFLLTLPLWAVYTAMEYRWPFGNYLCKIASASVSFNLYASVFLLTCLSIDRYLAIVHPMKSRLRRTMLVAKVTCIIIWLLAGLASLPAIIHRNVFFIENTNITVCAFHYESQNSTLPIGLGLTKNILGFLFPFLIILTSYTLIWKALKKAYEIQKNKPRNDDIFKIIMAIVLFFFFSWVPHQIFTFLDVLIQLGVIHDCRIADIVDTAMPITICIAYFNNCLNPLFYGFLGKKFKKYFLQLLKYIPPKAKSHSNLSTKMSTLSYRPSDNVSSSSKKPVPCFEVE
# Method in brief: (§2)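 Isolated rabbit aorta ring segments mounted on metal supports attached to force displacement transducers. Cumulative angiotensin II concentration-response curves were run without antagonist or after a 30-min antagonist incubation.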
# Rattus norvegicus [5] = test: Compound was evaluated in vivo, for the dose that produced 50% inhibition of the pressor response to AII in conscious normotensive rats after intraduodenal administration; assay type: functional; conditions: read-out: ID50 (the source's name)
# [6] = target: T3, Type-1 angiotensin II receptor (Oryctolagus cuniculus); test: as §1; method in brief: as §2
# [7] = target: T3, Type-1 angiotensin II receptor (Oryctolagus cuniculus); test: (§3) Compound was evaluated for the inhibition of Angiotensin II receptor induced vasoconstriction of the rabbit aorta; assay type: functional, tissue-based; method in brief: as §2
# [8] = target: T3, Type-1 angiotensin II receptor (Oryctolagus cuniculus); test: as §3; assay type: tissue-based; method in brief: as §2
# [9] = target: Angiotensin II receptor (Oryctolagus cuniculus); test: Compound was evaluated for the inhibition of Angiotensin II receptor, induced vasoconstriction of the rabbit aorta
# [10] = target: T2, Type-1 angiotensin II receptor B; test: Compound was evaluated for the inhibition of [125I]AII specific binding to rat mesenteric arteries
# Method in brief: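 Particulate fraction from rat mesenteric arteries incubated in Tris buffer with 80 pM [125I]angiotensin II, with or without antagonist, for 1 h at 25 °C. The incubation was stopped by rapid filtration, and filter-bound radioligand was counted on a γ counter. Inhibition of specific binding; n = 3-5.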
# [11] = target: T3, Type-1 angiotensin II receptor (Oryctolagus cuniculus); test: as §1; assay type: tissue-based; method in brief: as §2
Structure (SMILES),IC50 (Angiotensin II receptor) [nM],Kb [1] [nM],further results
CCCCc1ncc(-c2cccc(C(=O)O)c2)n1Cc1ccccc1Cl,33900,4800,
CCCCc1ncc(/C=C(\Cc2c[nH]cn2)C(=O)O)n1Cc1ccccc1Cl,250,310,ED50 (Rattus norvegicus [2]): 11 mg/kg
CCCCc1ncc(/C=C(/C(=O)O)C(c2ccccc2)c2cccs2)n1Cc1ccccc1Cl (stereo not drawn),,2300,pIC50 [3]: 5.62
CCCCc1ncc(/C=C(\C)C(=O)O)n1Cc1ccccc1Cl,22300,970,
CCCCc1ncc(/C=C(/C(=O)O)c2ccccc2)n1Cc1ccccc1Cl,20100,600,
CCCCc1ncc(/C=C(\Cc2ccc(O)c(O)c2)C(=O)O)n1Cc1ccccc1Cl,58,,Kb [4]: 140 nM; ED50 (Rattus norvegicus [5]): 20 mg/kg
CCCCc1ncc(/C=C(\Cc2ccc(N)cc2)C(=O)O)n1Cc1ccccc1Cl,,320,pIC50 [3]: 5.52
CCCCc1ncc(/C=C(\Cc2ccoc2)C(=O)O)n1Cc1ccccc1Cl,360,30,
CCCCc1ncc(/C=C(\Cc2ccc(OC)cc2)C(=O)O)n1Cc1ccccc1Cl,810,120,ED50 (Rattus norvegicus [2]): 9 mg/kg
CCCCc1ncc(/C(C)=C/C(=O)O)n1Cc1ccccc1Cl,3600,660,
CCCCc1ncc(/C=C(\Cc2ccc([N+](=O)[O-])cc2)C(=O)O)n1Cc1ccccc1Cl,,310,pIC50 [3]: 6.40
CCCCc1ncc(/C=C(/C(=O)O)C(C)c2ccccc2)n1Cc1ccccc1Cl (stereo not drawn),4600,240,
CCCCc1ncc(/C=C(\Cc2cc(OC)c(OC)c(OC)c2)C(=O)O)n1Cc1ccccc1Cl,1900,1700,
CCCCc1ncc(/C=C/C(=O)O)n1Cc1ccccc1Cl,124000,14000,
CCCCc1ncc(/C=C(/C(=O)O)C(Cc2ccccc2)c2cccs2)n1Cc1ccccc1Cl (stereo not drawn),5200,610,
CCCCc1ncc(CC(=O)O)n1Cc1ccccc1Cl,,,ED50 (Rattus norvegicus [2]): 22.5 mg/kg
CCCCc1ncc(/C=C(\Cc2ccccc2)C(=O)O)n1Cc1ccccc1Cl,,,pIC50 [3]: 5.59; ED50 (Rattus norvegicus [2]): 14 mg/kg; Kb [6]: 64 nM
CCCCc1ncc(/C=C(\Cc2ccco2)C(=O)O)n1Cc1ccccc1Cl,1200,50,
CCCCc1ncc(/C=C(/Cc2ccco2)C(=O)O)n1Cc1ccccc1Cl,> 100000,14400,
CCCCc1ncc(/C=C(\Cc2ccc(OC)s2)C(=O)O)n1Cc1ccccc1Cl,,30,pIC50 [3]: 7.05
CCCCc1nc(Cl)c(CC(=O)O)n1Cc1ccccc1Cl,,,Kb [8]: 2700 nM; ED50 (Rattus norvegicus [2]): 30 mg/kg
CCCCc1ncc(-c2ccccc2C(=O)O)n1Cc1ccccc1Cl,> 100000,17200,
CCCCc1ncc(/C=C(\Cc2cccs2)C(=O)O)n1Cc1ccccc1Cl,,,ED50 (Rattus norvegicus [2]): 3.6 mg/kg
CCCCc1ncc(/C=C(/Cc2ccccc2)C(=O)O)n1Cc1ccccc1Cl,,,Kb [4]: 8700 nM
CCCCc1ncc(/C=C(\Cc2ccsc2)C(=O)O)n1Cc1ccccc1Cl,,,pIC50 [3]: 6.48; ED50 (Rattus norvegicus [2]): 6.4 mg/kg
CCCCc1ncc(/C=C(\Cc2cccc(Oc3ccccc3)c2)C(=O)O)n1Cc1ccccc1Cl,,,pIC50 [10]: 5.00; Kb [11]: 18100 nM

# Now from value to molecule, other results behind:
IC50 (Angiotensin II receptor) [nM],Kb [1] [nM],Structure (SMILES),further results
> 10000,15000,CCCCc1ncc(CCCC(=O)O)n1Cc1ccccc1Cl,
21900,14600,CCCCc1ncc(/C=C(\Cc2ccc3ccccc3c2)C(=O)O)n1Cc1ccccc1Cl,
120,470,CCCCc1ncc(/C=C(\Cc2ccc(O)cc2)C(=O)O)n1Cc1ccccc1Cl,
16500,2800,CCCCc1ncc(CCC(=O)O)n1Cc1ccccc1Cl,
810,270,CCCCc1ncc(/C=C(\Cc2cccc(OC)c2)C(=O)O)n1Cc1ccccc1Cl,ED50 (Rattus norvegicus [2]): 10 mg/kg
300,180,CCCCc1ncc(/C=C(\Cc2cccnc2)C(=O)O)n1Cc1ccccc1Cl,ED50 (Rattus norvegicus [2]): 9.8 mg/kg
,30,CCCCc1ncc(/C=C(\Cc2cc(OC)cs2)C(=O)O)n1Cc1ccccc1Cl,pIC50 [3]: 6.52
19000,7000,CCCCc1ncc(CCCCCC(=O)O)n1Cc1ccccc1Cl,
8900,810,CCCCc1ncc(/C=C\C(=O)O)n1Cc1ccccc1Cl,ED50 (Rattus norvegicus [2]): 15 mg/kg
18700,,CCCCc1ncc(/C=C(/C(=O)O)C(CCCC)c2cccs2)n1Cc1ccccc1Cl (stereo not drawn),Kb [4]: 3100 nM
860,,CCCCc1ncc(/C=C(\CCc2cccs2)C(=O)O)n1Cc1ccccc1Cl,Kb [7]: 140 nM
2900,420,CCCCc1ncc(/C=C(\CCc2ccccc2)C(=O)O)n1Cc1ccccc1Cl,
17000,11000,CCCCc1ncc(CCCCC(=O)O)n1Cc1ccccc1Cl,
6800,,CCCCc1ncc(/C=C(\Cc2ccc(OC)c(OC)c2)C(=O)O)n1Cc1ccccc1Cl,Kb [9]: 620 nM
820,2900,CCCCc1ncc(/C=C(\Cc2ccccn2)C(=O)O)n1Cc1ccccc1Cl,
470,130,CCCCc1ncc(/C=C(\Cc2ccc3c(c2)OCO3)C(=O)O)n1Cc1ccccc1Cl,ED50 (Rattus norvegicus [2]): 9.4 mg/kg
,13700,CCCCc1ncc(/C=C(\Cc2ccc(Cl)c(Cl)c2)C(=O)O)n1Cc1ccccc1Cl,pIC50 [3]: 4.59
150,170,CCCCc1ncc(/C=C(\Cc2ccncc2)C(=O)O)n1Cc1ccccc1Cl,ED50 (Rattus norvegicus [2]): 5.9 mg/kg
,280,CCCCc1ncc(/C=C(\Cc2sccc2C)C(=O)O)n1Cc1ccccc1Cl,pIC50 [3]: 6.14
,130,CCCCc1ncc(/C=C(\Cc2ccc(C)s2)C(=O)O)n1Cc1ccccc1Cl,pIC50 [3]: 6.15; ED50 (Rattus norvegicus [2]): 7.6 mg/kg
14600,590,CCCCc1ncc(/C=C(\Cc2ccc(N(C)C)cc2)C(=O)O)n1Cc1ccccc1Cl,
,1140,CCCCc1ncc(/C=C(\Cc2ccccc2C)C(=O)O)n1Cc1ccccc1Cl,pIC50 [3]: 5.30
